How the values were obtained:
Mus musculus [1] = assay: Antialzheimer activity in 5XFAD mouse assessed as average plaque volume in […] cortex at 75 ppm administered as rodent chow starting from 1.5 months and measured after 5 months by immunolabeling based confocal microscopic analysis (reference value: 789.31 to 1314.37 microm3); assay type: functional; settings: route po, time 3.5 months, 2555 h
Procedure, shortened: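 5xFAD mice fed PLX3397 at 75 ppm in AIN-76A chow from 1.5 to 5 months of age; retrosplenial and somatosensory cortex sections stained with Thio-S and immunolabeled for IBA1; confocal imaging, IBA1+ cells and plaques quantified per region; two-tailed independent t-test, n = 4–5 per group, mean ± SEM.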

Aurora kinase C = Aurora kinase C (Homo sapiens, UniProt Q9UQB9); assay: Inhibition of AURKC (unknown origin)
Chain of Aurora kinase C (Q9UQB9 whole entry): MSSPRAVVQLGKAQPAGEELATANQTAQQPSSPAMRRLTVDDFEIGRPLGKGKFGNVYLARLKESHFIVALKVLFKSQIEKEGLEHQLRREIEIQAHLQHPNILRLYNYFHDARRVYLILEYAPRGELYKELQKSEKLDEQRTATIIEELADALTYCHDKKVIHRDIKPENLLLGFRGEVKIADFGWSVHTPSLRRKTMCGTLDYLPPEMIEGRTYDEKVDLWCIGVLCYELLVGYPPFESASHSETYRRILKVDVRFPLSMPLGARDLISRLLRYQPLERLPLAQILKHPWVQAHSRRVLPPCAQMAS

Activin receptor type-1B = Activin receptor type-1B (Homo sapiens, UniProt P36896); assay: Inhibition of ACVR1B (unknown origin)
[2] = target: RAC-beta serine/threonine-protein kinase (Homo sapiens, UniProt P31751); assay: Inhibition of AKT2 (unknown origin)
Chain of RAC-beta serine/threonine-protein kinase (P31751 whole entry, canonical isoform): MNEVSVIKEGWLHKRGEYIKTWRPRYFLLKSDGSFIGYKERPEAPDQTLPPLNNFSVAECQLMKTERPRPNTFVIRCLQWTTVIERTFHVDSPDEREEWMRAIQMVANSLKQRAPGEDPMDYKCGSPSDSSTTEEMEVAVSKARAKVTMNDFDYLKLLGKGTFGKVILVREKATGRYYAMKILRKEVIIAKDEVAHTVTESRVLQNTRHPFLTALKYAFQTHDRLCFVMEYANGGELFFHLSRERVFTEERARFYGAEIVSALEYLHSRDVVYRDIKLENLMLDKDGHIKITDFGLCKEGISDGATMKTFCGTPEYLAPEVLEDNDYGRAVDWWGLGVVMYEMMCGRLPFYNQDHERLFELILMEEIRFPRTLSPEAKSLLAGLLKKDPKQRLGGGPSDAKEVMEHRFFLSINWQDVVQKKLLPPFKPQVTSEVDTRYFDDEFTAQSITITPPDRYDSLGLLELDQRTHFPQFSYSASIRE

[3] = target: Casein kinase I isoform gamma-2 (Homo sapiens, UniProt P78368); assay: Inhibition of CSNK1G2 (unknown origin)
Ephrin type-B receptor 4 = Ephrin type-B receptor 4 (Homo sapiens, UniProt P54760); assay: Inhibition of EPHB4 (unknown origin)
[4] = target: Fibroblast growth factor receptor 4 (Homo sapiens, UniProt P22455); assay: Inhibition of FGFR4 (unknown origin)
Chain of Fibroblast growth factor receptor 4 (P22455 whole entry): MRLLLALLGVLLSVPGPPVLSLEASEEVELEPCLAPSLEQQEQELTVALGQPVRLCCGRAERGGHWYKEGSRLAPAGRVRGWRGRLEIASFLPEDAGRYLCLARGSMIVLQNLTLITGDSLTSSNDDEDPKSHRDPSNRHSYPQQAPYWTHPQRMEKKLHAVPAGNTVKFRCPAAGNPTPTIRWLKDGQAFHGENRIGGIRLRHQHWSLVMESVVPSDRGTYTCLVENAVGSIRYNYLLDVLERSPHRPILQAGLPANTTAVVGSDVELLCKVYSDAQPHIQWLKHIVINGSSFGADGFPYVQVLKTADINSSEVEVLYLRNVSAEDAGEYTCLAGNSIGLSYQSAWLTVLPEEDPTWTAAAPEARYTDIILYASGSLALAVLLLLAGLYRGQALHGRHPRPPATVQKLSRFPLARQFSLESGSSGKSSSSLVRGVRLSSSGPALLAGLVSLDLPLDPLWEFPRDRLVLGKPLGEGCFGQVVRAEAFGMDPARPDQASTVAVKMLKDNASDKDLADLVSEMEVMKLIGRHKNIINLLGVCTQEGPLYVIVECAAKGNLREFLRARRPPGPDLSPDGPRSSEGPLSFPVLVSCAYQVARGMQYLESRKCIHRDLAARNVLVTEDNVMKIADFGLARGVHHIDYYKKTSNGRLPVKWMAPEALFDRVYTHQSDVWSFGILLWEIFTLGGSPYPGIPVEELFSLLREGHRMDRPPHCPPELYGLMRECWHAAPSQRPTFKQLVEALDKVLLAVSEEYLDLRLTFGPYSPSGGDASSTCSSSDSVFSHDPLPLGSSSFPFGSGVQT

[5] = target: Tyrosine-protein kinase JAK2 (Homo sapiens, UniProt O60674); assay: Inhibition of JAK2 (unknown origin)
[6] = target: Mitogen-activated protein kinase 13 (Homo sapiens, UniProt O15264); assay: Inhibition of MAPK13 (unknown origin)
[7] = target: Phosphorylase b kinase gamma catalytic chain, skeletal muscle/heart isoform (Homo sapiens, UniProt Q16816); assay: Inhibition of PHKG1 (unknown origin)
[8] = target: PI3-kinase p110-delta/p85-alpha (Homo sapiens, UniProt O00329); assay: Inhibition of PIK3CD/PIK3R1 (unknown origin); assay type: protein-complex assay
Chain of PI3-kinase p110-delta/p85-alpha (P27986 whole entry): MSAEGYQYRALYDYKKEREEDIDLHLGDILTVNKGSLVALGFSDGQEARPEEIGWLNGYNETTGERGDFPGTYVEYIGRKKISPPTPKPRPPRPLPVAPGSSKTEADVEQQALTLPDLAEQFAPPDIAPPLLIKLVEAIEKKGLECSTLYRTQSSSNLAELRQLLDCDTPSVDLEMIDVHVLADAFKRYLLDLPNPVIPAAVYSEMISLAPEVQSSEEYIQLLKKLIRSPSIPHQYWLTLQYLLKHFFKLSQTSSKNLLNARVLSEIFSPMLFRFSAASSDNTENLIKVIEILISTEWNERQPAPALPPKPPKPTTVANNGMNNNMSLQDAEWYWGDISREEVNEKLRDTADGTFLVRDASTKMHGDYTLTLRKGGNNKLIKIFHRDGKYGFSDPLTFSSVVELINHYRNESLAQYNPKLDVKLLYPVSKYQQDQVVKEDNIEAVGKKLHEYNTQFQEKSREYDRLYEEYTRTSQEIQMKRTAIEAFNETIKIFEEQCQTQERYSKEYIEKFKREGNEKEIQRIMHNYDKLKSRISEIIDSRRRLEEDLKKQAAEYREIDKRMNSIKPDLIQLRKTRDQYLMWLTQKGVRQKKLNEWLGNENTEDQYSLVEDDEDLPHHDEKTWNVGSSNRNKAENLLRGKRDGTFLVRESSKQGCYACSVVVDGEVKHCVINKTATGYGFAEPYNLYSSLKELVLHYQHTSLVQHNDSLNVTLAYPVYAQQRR
Chain of PI3-kinase p110-delta/p85-alpha (O00329 whole entry): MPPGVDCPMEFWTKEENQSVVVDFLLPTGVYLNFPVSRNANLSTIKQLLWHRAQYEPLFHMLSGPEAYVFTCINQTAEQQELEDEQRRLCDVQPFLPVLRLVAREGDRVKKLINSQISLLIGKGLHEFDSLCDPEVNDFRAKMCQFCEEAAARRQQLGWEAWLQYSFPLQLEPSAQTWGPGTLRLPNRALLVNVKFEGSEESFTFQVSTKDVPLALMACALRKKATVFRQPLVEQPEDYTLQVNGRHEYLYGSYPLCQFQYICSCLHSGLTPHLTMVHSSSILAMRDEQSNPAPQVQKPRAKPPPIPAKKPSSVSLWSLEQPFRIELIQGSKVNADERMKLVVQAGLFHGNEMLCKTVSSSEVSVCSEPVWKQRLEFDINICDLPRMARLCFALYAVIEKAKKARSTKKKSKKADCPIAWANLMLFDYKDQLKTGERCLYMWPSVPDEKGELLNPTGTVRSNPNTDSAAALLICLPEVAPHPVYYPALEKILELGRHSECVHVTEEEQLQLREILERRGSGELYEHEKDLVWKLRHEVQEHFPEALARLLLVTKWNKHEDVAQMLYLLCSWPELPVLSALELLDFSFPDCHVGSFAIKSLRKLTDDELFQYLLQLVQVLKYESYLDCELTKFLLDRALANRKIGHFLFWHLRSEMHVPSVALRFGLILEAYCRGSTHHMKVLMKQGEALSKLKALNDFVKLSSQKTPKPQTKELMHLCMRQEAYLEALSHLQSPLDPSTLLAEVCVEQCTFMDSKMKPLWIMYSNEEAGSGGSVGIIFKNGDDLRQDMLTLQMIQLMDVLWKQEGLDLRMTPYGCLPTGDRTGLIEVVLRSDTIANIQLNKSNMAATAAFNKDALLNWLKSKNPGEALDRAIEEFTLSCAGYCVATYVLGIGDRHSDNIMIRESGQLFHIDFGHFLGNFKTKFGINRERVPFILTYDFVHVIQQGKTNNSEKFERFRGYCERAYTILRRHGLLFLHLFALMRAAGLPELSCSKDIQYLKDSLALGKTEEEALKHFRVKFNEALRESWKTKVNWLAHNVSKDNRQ

[9] = target: Protein kinase C eta type (Homo sapiens, UniProt P24723); assay: Inhibition of PRKCH (unknown origin)
Chain of Protein kinase C eta type (P24723 whole entry): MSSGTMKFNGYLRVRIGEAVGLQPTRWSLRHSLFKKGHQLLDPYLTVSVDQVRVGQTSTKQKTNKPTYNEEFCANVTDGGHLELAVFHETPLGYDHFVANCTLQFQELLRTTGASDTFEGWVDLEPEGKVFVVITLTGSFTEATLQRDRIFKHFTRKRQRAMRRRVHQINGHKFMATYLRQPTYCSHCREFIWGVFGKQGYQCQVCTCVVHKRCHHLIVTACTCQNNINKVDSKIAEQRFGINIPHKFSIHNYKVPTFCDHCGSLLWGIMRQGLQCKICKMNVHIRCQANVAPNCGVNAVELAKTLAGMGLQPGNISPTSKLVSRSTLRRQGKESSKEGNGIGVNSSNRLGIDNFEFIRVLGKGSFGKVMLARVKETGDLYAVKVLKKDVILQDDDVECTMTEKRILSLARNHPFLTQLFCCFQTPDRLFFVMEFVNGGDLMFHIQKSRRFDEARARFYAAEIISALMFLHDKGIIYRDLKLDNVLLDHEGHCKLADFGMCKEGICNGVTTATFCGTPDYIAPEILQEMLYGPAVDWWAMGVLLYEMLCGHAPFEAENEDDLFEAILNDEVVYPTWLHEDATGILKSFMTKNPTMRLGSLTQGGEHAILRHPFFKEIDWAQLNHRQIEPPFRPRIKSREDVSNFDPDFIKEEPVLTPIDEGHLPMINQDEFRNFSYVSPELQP

[10] = target: Ribosomal protein S6 kinase alpha-5 (Homo sapiens, UniProt O75582); assay: Inhibition of RPS6KA5 (unknown origin)
Chain of Ribosomal protein S6 kinase alpha-5 (O75582 whole entry): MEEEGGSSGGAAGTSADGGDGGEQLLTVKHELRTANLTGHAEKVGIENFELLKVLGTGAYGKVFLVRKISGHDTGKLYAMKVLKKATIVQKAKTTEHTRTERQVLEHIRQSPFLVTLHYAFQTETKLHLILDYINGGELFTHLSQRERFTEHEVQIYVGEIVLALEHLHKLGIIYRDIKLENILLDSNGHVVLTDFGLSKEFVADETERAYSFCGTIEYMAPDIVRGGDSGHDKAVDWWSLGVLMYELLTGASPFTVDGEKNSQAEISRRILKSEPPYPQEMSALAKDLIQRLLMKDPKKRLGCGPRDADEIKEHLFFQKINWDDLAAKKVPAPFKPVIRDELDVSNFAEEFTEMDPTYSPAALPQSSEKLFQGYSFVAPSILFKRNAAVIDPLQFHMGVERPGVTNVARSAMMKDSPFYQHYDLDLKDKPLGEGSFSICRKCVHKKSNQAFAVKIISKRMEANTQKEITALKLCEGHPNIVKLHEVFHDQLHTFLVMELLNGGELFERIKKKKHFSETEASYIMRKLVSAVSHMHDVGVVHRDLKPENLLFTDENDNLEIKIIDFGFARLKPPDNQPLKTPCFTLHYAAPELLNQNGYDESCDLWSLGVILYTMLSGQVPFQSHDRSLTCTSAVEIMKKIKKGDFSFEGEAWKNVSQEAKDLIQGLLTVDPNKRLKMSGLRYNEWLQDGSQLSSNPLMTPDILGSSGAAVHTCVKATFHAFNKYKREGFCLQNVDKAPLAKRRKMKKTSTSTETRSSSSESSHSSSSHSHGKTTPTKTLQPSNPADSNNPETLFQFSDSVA

[11] = target: Serine/threonine-protein kinase TBK1 (Homo sapiens, UniProt Q9UHD2); assay: Inhibition of TBK1 (unknown origin)
[12] = Toxicity in wildtype mouse assessed as time spent in perimeter zone at 1200 ppm administered as rodent chow for 10 to 24 weeks by Open field test (reference value: 223.8 to 267.6 sec); settings: in vivo, po, time 10-24 weeks
Mus musculus [13] = assay: Antialzheimer activity in 5XFAD mouse assessed as time spent in perimeter zone at 1200 ppm administered as rodent chow for 10 to 24 weeks by Open field test (reference value: 169.1 to 285.1 sec); assay type: functional; settings: route po, time 10-24 weeks
Mus musculus [14] = assay: Antialzheimer activity in 5XFAD mouse assessed as ApoE immunoreactivity by measuring APP volume per number of Thio-S positive deposits at 1200 ppm administered as rodent chow starting from 1.5 months and measured after 7 months by immunolabeling based confocal microscopic analysis (reference value: 6.415 to 29.760 microm3); assay type: functional; settings: route po, time 5.5 months, 4015 h
[15] = Effect on Spi1 gene expression in wild type mouse thalamus at 1200 ppm administered as rodent chow starting from 1.5 months and measured after 7 months by RNA-Seq analysis (reference value: 1.161 to 2.277 RPKM); assay type: functional; settings: route po, time 5.5 months, 4015 h
[16] = Effect on Clec7a gene expression in wild type mouse cortex at 1200 ppm administered as rodent chow starting from 1.5 months and measured after 7 months by RNA-Seq analysis (reference value: 0 to 0.413 RPKM); assay type: functional; settings: route po, time 5.5 months, 4015 h
Procedure, shortened: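 WT and 5xFAD mice were treated with 1200 ppm PLX5622 chow or control chow from 1.5 to 7 months of age. Brains were microdissected into cortex, hippocampus and thalamus, and RNA was extracted from tissue powder. Whole-transcriptome RNA-Seq libraries were sequenced, with n = 4 per group per region (48 samples).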

[17] = Effect on Ctsd gene expression in wild type mouse thalamus at 1200 ppm administered as rodent chow starting from 1.5 months and measured after 7 months by RNA-Seq analysis (reference value: 123.974 to 159.747 RPKM); assay type: functional; settings: route po, time 5.5 months, 4015 h
[18] = Prevention of Pcdhac1 gene downregulation in 5XFAD mouse hippocampus assessed as percent change in Reads Per kilo base per Million mapped reads at 1200 ppm administered as rodent chow starting from 1.5 months and measured after 7 months by RNA-Seq analysis (reference value: 43.082 to 72.354 %); assay type: functional; settings: route po, time 5.5 months, 4015 h
[19] = target: T1, Macrophage colony-stimulating factor 1 receptor (Mus musculus) (UniProt P09581); assay: In vivo inhibition of CSF1R in wildtype mouse assessed as number of GFAP positive cells per FOV at 1200 ppm administered as rodent chow starting from 1.5 months and measured after 4 months by immunolabeling based confocal microscopic analysis (reference value: 1 to 7); assay type: functional; settings: route po, time 2.5 months
T1 sequence (whole entry): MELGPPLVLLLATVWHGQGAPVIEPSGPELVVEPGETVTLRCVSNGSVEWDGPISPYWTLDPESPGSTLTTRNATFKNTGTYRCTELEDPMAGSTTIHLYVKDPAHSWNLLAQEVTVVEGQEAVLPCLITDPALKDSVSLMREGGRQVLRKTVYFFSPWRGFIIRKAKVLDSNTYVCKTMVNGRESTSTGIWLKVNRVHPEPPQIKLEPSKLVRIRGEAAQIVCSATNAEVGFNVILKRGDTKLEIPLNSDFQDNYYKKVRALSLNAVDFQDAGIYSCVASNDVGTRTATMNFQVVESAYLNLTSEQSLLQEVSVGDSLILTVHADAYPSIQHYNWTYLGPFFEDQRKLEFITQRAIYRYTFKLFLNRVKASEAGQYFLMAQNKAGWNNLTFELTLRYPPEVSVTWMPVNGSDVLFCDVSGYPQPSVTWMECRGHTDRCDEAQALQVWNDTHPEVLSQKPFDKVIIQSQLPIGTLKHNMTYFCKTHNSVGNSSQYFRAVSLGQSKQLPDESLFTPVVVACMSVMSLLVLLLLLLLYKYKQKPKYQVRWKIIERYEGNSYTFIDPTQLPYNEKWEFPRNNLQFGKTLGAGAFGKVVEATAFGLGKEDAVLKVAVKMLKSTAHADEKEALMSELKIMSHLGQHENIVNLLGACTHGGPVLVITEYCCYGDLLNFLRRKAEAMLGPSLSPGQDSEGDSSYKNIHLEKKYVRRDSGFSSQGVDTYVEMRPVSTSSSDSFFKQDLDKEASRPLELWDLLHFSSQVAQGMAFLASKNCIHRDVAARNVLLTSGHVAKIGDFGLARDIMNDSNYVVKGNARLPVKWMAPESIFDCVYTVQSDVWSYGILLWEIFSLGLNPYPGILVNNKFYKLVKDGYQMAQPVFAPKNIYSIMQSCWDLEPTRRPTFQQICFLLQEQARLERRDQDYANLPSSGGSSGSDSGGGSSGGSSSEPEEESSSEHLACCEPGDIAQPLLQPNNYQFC

## FC(F)(F)c1ccc(CNc2ccc(Cc3c[nH]c4ncc(Cl)cc34)cn2)cn1 [PEXIDARTINIB]
Mus musculus [1]
  Activity: 688.11 um3

## COc1ncc(F)cc1CNc1ccc(Cc2c[nH]c3ncc(C)cc23)c(F)n1 [PLX-5622]
Aurora kinase C
  IC50: 1000 nM
Activin receptor type-1B
  IC50: > 1000 nM
[2]
  IC50: > 1000 nM
[3]
  IC50: > 1000 nM
Ephrin type-B receptor 4
  IC50: > 1000 nM
[4]
  IC50: > 1000 nM
[5]
  IC50: > 1000 nM
[6]
  IC50: > 1000 nM
[7]
  IC50: > 1000 nM
[8]
  IC50: > 1000 nM
[9]
  IC50: > 1000 nM
[10]
  IC50: > 1000 nM
[11]
  IC50: > 1000 nM
[12]
  Time: 178.5 s
Mus musculus [13]
  Time: 201.4 s
Mus musculus [14]
  Activity: 10.459 um3
[15]
  Activity: 0 RPKM
[16]
  Activity: 0 RPKM
[17]
  Activity: 100.931 RPKM
[18]
  Activity: 76.485%
[19]
  Activity: 4

Reference: ChEMBL document CHEMBL5649170, “Sustained microglial depletion with CSF1R inhibitor impairs parenchymal plaque development in an Alzheimer's disease model” (Nat Commun, 2019)
